In PubChem BioAssay:
The source made the active and inactive calls. Rule as the data show it, unless noted: active = inhibition above about 30%; inactive = the rest.

Experiments:
[1] = reducers of endogenous Her2 protein level, primary screen, SKBR3 breast tumor cells, AlphaScreen, ATP viability (AID 461;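 active = Her2 level under about 52% in both replicate screens, with viability over 70% of control, limit read from the data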;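 as to Her2 level: lower value means less Her2 protein in the cells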;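 as to viability: percent of carrier control wells set as 100% viability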); settings: 18-24 h, measured here: SKBR3 viability, ATP luminescence, at 10 µM
[2] = target: Receptor tyrosine-protein kinase erbB-2 (Homo sapiens) (UniProt P04626); test: as above; settings: 18-24 h, at 10 µM, stronger effect = lower value
[3] = SK-BR-3 cell growth inhibitors, pilot screen, 24 h, human (AID 572;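 active = viability at or below 10% of carrier control in both of two separate runs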;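 also: compound exposure lasted between 18 and 24 h rather than exactly 24 h; 100% = carrier-treated control wells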); settings: SK-BR-3 viability, CellTiter-Glo luminescence, at 10 µM, stronger effect = lower value
[4] = HUVEC growth inhibition – cell-based, human, primary screen (AID 575;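 active = viability at or below 30% in both replicate assays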;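 also: 100% = median of untreated cell wells with 0.1% DMSO on each plate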); settings: HUVEC proliferation, CellTiter-Glo luminescence, 72 h; at 10 µM; stronger effect = lower value
Method in brief: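 system = HUVEC primary cells | amount = 1250 cells/well | buffer or medium = supplemented EBM, 2% fetal bovine serum | dosing = single-point 10 µM, DMSO 0.1% final | times = 72 h compound incubation | detection = CTG luminescence | read-out = % viability relative to median vehicle-well signal on each plate | control set = vehicle and MePR control wells | format = collagen-coated 384-well format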

[5] = growth inhibitors of H69AR lung tumor, primary screen, human, duplicate replicates (AID 580;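 active = viability at or under a set limit in both replicates, limit being median viability minus 3 SD, cut at about 48% in these data, passing the limit was not always enough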;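 also: 100% = mean luminescence of untreated wells and 0% = no signal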); settings: H69AR lung tumor cells viability, ATP luminescence, 72 h; at 10 µM; stronger effect = lower value
[6] = reversal of MRP1-mediated doxorubicin resistance, pilot screen, H69AR cells, doxorubicin co-treatment (AID 601;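 active = viability loss from added drug above about 55%, and viability with drug at most 40%, in both replicates, limit read from the data, passing the limit was not always enough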); settings: CellTiter-Glo, 72 h, at 10 µM; for differential viability (reversal): stronger effect = higher value
[7] = 384-well plate pilot, post-Golgi transport modulator project, inhibition of yeast transport mutant growth (AID 636; in the data active = inhibition above about 31%); settings: absorbance 615 nm, about 18 h, stronger effect = higher value
[8] = growth suppression of yeast trafficking mutant, preliminary HTS, modulators of trafficking downstream of Golgi apparatus project, 1536-format plate, OD 615 nm (AID 637); settings: yeast transport mutant growth, absorbance 615 nm, 18 h; stronger effect = higher value
[9] = H69AR cells + 2 uM doxorubicin, measured here: viability with 2 uM doxorubicin, stronger effect = lower value
[10] = H69AR cells, compound alone cytotoxicity

Sequence of Receptor tyrosine-protein kinase erbB-2 (Homo sapiens) (P04626 whole entry, looked up): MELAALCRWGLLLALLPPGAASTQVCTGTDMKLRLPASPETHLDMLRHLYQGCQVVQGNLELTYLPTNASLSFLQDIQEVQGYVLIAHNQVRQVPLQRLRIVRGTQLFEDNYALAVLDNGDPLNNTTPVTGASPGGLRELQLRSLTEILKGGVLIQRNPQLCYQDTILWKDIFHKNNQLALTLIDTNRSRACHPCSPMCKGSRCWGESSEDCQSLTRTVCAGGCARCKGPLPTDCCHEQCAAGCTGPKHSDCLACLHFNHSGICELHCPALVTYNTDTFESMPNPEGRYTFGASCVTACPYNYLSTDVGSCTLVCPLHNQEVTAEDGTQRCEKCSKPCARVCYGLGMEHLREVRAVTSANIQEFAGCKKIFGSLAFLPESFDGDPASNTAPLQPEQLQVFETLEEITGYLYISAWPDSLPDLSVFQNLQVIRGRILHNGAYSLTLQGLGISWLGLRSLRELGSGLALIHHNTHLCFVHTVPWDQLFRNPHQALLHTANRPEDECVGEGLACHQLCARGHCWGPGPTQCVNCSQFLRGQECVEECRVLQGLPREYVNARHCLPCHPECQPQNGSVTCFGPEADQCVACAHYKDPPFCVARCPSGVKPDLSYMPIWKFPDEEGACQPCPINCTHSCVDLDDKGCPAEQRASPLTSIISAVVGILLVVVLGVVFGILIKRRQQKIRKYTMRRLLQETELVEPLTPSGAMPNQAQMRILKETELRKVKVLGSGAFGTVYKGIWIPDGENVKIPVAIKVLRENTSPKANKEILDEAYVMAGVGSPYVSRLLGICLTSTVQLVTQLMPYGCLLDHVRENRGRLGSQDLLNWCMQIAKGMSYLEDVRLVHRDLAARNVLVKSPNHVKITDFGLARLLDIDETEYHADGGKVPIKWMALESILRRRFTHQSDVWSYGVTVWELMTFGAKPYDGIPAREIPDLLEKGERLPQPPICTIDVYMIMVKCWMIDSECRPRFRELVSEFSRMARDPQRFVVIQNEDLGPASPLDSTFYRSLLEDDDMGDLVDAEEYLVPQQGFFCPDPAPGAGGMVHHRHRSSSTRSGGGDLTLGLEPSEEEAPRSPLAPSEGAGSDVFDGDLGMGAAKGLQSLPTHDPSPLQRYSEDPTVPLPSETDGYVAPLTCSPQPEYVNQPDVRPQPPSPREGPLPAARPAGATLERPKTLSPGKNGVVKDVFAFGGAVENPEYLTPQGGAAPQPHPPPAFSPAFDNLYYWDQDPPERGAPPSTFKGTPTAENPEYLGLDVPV

Structure (SMILES)	viability [1] [%]	Her2 level [2]	viability [3]	viability [4]	viability [5]	differential viability (reversal) ([6]; H69AR cells + 2 uM doxorubicin)	viability [6, 9] [%]	viability [6, 10] [%]	inhibition [7]	inhibition [8]
CS(=O)(=O)Nc1ccc(C(=O)NCc2ccco2)cc1	88.5	106% (inactive)	88.5% (inactive)	104% (inactive)	103% (inactive)	2.3% (inactive)	101	103	-1.05% (inactive)	-5.16% (inactive)
Cc1cc(C)n(CCCNC(=O)c2ccc3c(c2)NC(=O)CS3)n1	104	80.5% (inactive)	104% (inactive)	91.8% (inactive)	89.7% (inactive)	3.36% (inactive)	86.3	89.7	-5.6% (inactive)	-1.48% (inactive)
COc1ccc(CC(NC(C)=O)C(=O)N2CCN(C(=O)N(C(C)C)C(C)C)CC2)cc1 (stereo not given)	90.5	110% (inactive)	90.5% (inactive)	94.5% (inactive)	94.2% (inactive)	5.88% (inactive)	88.3	94.2	-5.13% (inactive)	-12.8% (inactive)
CC12CN3CC(C)(CN(C1)C3c1cc(Br)ccc1O)C2=O (stereo not given)	95.5	124% (inactive)	95.5% (inactive)	87% (inactive)	100% (inactive)	1.15% (inactive)	98.9	100	-0.65% (inactive)	-3.83% (inactive)
Cc1cc(-c2ccc(F)cc2)nc2cc(C(N)=O)nn12	94.5	104% (inactive)	94.5% (inactive)	84.6% (inactive)	87.6% (inactive)	-1.99% (inactive)	89.6	87.6	-2.47% (inactive)	17.3% (inactive)
CC(=O)Nc1ccc(S(=O)(=O)NCC2CCC(C(=O)NCCCN3CCCC3=O)CC2)cc1 (stereo not given)	107	91.5% (inactive)	107% (inactive)	92.4% (inactive)	94.3% (inactive)	6.51% (inactive)	87.8	94.3	-4.13% (inactive)	1.45% (inactive)
Cn1c(=O)c(-c2ccccc2)nn2c3ccccc3nc12	82.5	63.5% (inactive)	82.5% (inactive)	90.8% (inactive)	90.8% (inactive)	-0.73% (inactive)	91.6	90.8	-7.03% (inactive)	3% (inactive)
O=C(O)CCCC(=O)Nc1ccc(Br)cc1C(=O)O	95.5	90% (inactive)	95.5% (inactive)	93.8% (inactive)	96.8% (inactive)	14.4% (inactive)	82.4	96.8	-0.53% (inactive)	-0.16% (inactive)
CC(=O)c1cccc(NC(=O)N2C3CCC2CC(O)(c2cccnc2)C3)c1 (stereo not given)	102	98.5% (inactive)	102% (inactive)	100% (inactive)	106% (inactive)	9.59% (inactive)	96.7	106	0.41% (inactive)	-5.83% (inactive)
CCc1nn2c(=O)cc(CSc3nc4sc5c(c4c(=O)n3C)CCCC5)nc2s1	100	98% (inactive)	100% (inactive)	113% (inactive)	90% (inactive)	0.36% (inactive)	89.6	90	-0.65% (inactive)	10% (inactive)
COc1ccc(-c2noc(CN(C(=O)C(C)(C)C)C(C)C)n2)cc1	96	102% (inactive)	96% (inactive)	102% (inactive)	109% (inactive)	17.6% (inactive)	91.3	109	-4.61% (inactive)	-6.83% (inactive)
CCCOc1nc(N)c(C#N)c(-c2ccccc2F)c1C#N	98.5	114% (inactive)	98.5% (inactive)	82.6% (inactive)	89.7% (inactive)	29% (inactive)	60.7	89.7	-2.53% (inactive)	-9.52% (inactive)
COc1ccc(-c2nnc(SCC(=O)N3CCCCC3)o2)cc1OC	104	104% (inactive)	104% (inactive)	88.7% (inactive)	97.5% (inactive)	5.33% (inactive)	92.1	97.5	-2.93% (inactive)	-5.9% (inactive)
Cc1n[nH]c(C)c1S(=O)(=O)N1CCN(c2ccccn2)CC1	99.5	108% (inactive)	99.5% (inactive)	111% (inactive)	103% (inactive)	3.44% (inactive)	99.8	103	-0.26% (inactive)	-4.29% (inactive)
Cc1ccc(/C=c2\sc3nc(-c4ccccc4Br)nn3c2=O)o1	89	85% (inactive)	89% (inactive)	110% (inactive)	95.5% (inactive)	6.48% (inactive)	89	95.5	-7.47% (inactive)	10.7% (inactive)
Cc1nn(-c2ccc(Cl)cc2)c2sc(C(=O)N3CCN(c4ccccn4)CC3)cc12	103	80% (inactive)	103% (inactive)	51.6% (inactive)	67.2% (inactive)	9.58% (inactive)	57.6	67.2	-5.84% (inactive)	-2.54% (inactive)

Structure (SMILES)	viability [1] [%]	Her2 level [2]	viability [3]	viability [4]	viability [5]	differential viability (reversal) ([6]; H69AR cells + 2 uM doxorubicin)	viability [6, 9] [%]	viability [6, 10] [%]	inhibition [7]	inhibition [8]
O=C(NCc1cccs1)C1CCCN(c2ncccn2)C1 (stereo not given)	104	89.5% (inactive)	104% (inactive)	105% (inactive)	94.8% (inactive)	8.86% (inactive)	85.9	94.8	-2.4% (inactive)	-1.94% (inactive)
Cc1cc(NC(=O)COC(=O)C2COc3ccccc3O2)no1 (stereo not given)	110	95.5% (inactive)	110% (inactive)	104% (inactive)	96.7% (inactive)	11% (inactive)	85.7	96.7	-4.61% (inactive)	-5% (inactive)
C=CCSc1ncccc1C(=O)O	89.5	104% (inactive)	89.5% (inactive)	98.4% (inactive)	97.1% (inactive)	8.72% (inactive)	88.3	97.1	-1.32% (inactive)	-7.42% (inactive)
CN(Cc1ccccc1)Cc1nc2c(c(=O)n(C)c(=O)n2C)n1Cc1ccc(Cl)cc1	67.5	102% (inactive)	67.5% (inactive)	84.1% (inactive)	86% (inactive)	1.76% (inactive)	84.2	86	-0.67% (inactive)	7.05% (inactive)
Cc1cc(Nc2ccccc2N2CCOCC2)n2ncnc2n1	94.5	96% (inactive)	94.5% (inactive)	88% (inactive)	97.1% (inactive)	-0.715% (inactive)	97.8	97.1	-2.43% (inactive)	4.6% (inactive)
Cc1cc(C)c(C#N)c(SCc2[nH]nc3c2C(c2ccccc2)C(C#N)=C(N)O3)n1 (stereo not given)	93	80.5% (inactive)	93% (inactive)	85.3% (inactive)	99.7% (inactive)	4.6% (inactive)	95.1	99.7	-5.33% (inactive)	-4.03% (inactive)
CCOC(=O)CN1CC23C=CC(O2)C(C(=O)NC2CCCC2)C3C1=O (stereo not given)	86.5	84% (inactive)	86.5% (inactive)	106% (inactive)	98.2% (inactive)	10.6% (inactive)	87.6	98.2	-0.64% (inactive)	4.33% (inactive)
CCCN(Cc1cc2cc(C)ccc2[nH]c1=O)C(=O)c1cccc(OC)c1	114	91% (inactive)	114% (inactive)	70.6% (inactive)	81.2% (inactive)	-0.89% (inactive)	82.1	81.2	-7.07% (inactive)	-0.65% (inactive)
Cc1cc(C(=O)O)ccc1-n1c(C)ccc1C	100	92% (inactive)	100% (inactive)	89.6% (inactive)	93.2% (inactive)	1.35% (inactive)	91.8	93.2	1.32% (inactive)	-4.52% (inactive)
O=C(CSc1nnc(-c2cccnc2)o1)OC1CCCCC1	110	110% (inactive)	110% (inactive)	95.8% (inactive)	101% (inactive)	13.2% (inactive)	87.9	101	-7.87% (inactive)	0.48% (inactive)
O=C(Nc1ccc(CN2CCCCC2)cc1)c1ccc2c(c1)OCO2	80.5	75% (inactive)	80.5% (inactive)	98.8% (inactive)	91.6% (inactive)	11.9% (inactive)	79.7	91.6	-2.5% (inactive)	-4.44% (inactive)
Cc1ccc(Oc2ccc(-c3nc(N)nc(N)n3)cc2)cc1	112	82% (inactive)	112% (inactive)	76.6% (inactive)	108% (inactive)	23.1% (inactive)	84.8	108	-5.33% (inactive)	2.1% (inactive)
COCCNC(=O)Cn1nc(C(F)(F)F)c(Br)c1C	118	104% (inactive)	118% (inactive)	90.4% (inactive)	108% (inactive)	15.8% (inactive)	92.5	108	-4.27% (inactive)	-0.81% (inactive)
N#C/C(C(=O)N1CCOCC1)=C1/SC(Cc2ccccc2)C(=O)N1c1ccccc1 (stereo not given)	92	90.5% (inactive)	92% (inactive)	99.4% (inactive)	98.4% (inactive)	-3.21% (inactive)	102	98.4	-3.55% (inactive)	-4.91% (inactive)
CCN(CC)CCCn1c(=S)[nH]c2cc(Cl)ccc2c1=O	101	96% (inactive)	101% (inactive)	106% (inactive)	97% (inactive)	6.63% (inactive)	90.4	97	-6.27% (inactive)	1.8% (inactive)
